According to the array DNA melting data of Ke et al. (doi:10.1101/2024.01.08.574731):

What was measured:
[1] = folding enthalpy; higher = less favourable; fluorescence melt of hairpins on a sequencing array, two-state fit; details: sodium 0.088 M
Procedure, shortened: (§1)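 Hairpins were imaged by Cy3 fluorescence on a sequenced MiSeq flow cell with annealed Cy3 and quencher oligos, in 50 mM Na-HEPES pH 8.0, 25 mM NaCl, in 2.5 °C steps up to 60 °C. Bootstrapped two-state fits of normalised signals gave melting temperature and folding enthalpy. Four replicates were combined by inverse variance, and fitted temperatures were raised by 9.35 °C to match UV melts.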

[2] = melting temperature; fluorescence melt of hairpins on a sequencing array, two-state fit, raised by 9.35 °C to match UV melts; details: sodium 0.088 M
Procedure, shortened: as §1

| Sequence | folding enthalpy [1] [kcal/mol] | Tm [2] [°C] |
| --- | --- | --- |
| GATCGCACGTGCGATC ((((((....)))))) | -40.4 | 68.8 |
| GATCGCAGCGGCGATC ((((((....)))))) | -28.8 | 68.4 |
| GATCGCAGCTGCGATC ((((((....)))))) | -41 | 69.3 |
| GATCGCCAAGCGATC ((((((...)))))) | -29.8 | 67.5 |
| GATCGCCAATGCGATC ((((((....)))))) | -38.1 | 65.3 |
| GATCGCCCAAGCGATC ((((((....)))))) | -23 | 66.7 |
| GATCGCCCGAAAGGGATC (((..(((....)))))) | -14.6 | 34.5 |
| GATCGCCCTAGCGATC ((((((....)))))) | -34.4 | 69.1 |
| GATCGCCGCTGCGATC ((((((....)))))) | -38.5 | 66.9 |
| GATCGCGAAAGCGACATC ((((((....)))..))) | -8.3 | 32.1 |
| GATCGCGAAAGCGGGATC ((((((....)))..))) | -14.1 | 45.5 |
| GATCGCGAAAGCGGTATC ((((((....)))..))) | -10.9 | 39 |
| GATCGCGAAAGCGTATC ((((((....))).))) | -15.5 | 51.8 |
| GATCGCGAAAGCGTTATC ((((((....)))..))) | -15 | 28.1 |
| GATCGCGCCTGCGATC ((((((....)))))) | -26.7 | 69.3 |
| GATCGCGCGGCGATC ((((((...)))))) | -34.6 | 68.5 |
| GATCGCGCGGGCGATC ((((((....)))))) | -32.9 | 67.2 |
| GATCGCGCGTGCGATC ((((((....)))))) | -26.4 | 67.9 |
| GATCGCGGAAACACGATC (((((.(....).))))) | -30.7 | 48.6 |
| GATCGCGGAAACGTGGTC ((.(.((....)).).)) | -26.7 | 43.6 |
| GATCGCGGGGGCGATC ((((((....)))))) | -27.7 | 69.3 |
| GATCGCTAATGCGATC ((((((....)))))) | -31.4 | 67.1 |
| GATCGCTCGAGCGATC ((((((....)))))) | -42.1 | 67.6 |
| GATCGCTGCCGCGATC ((((((....)))))) | -32.8 | 67.3 |

| Sequence | folding enthalpy [1] [kcal/mol] | Tm [2] [°C] |
| --- | --- | --- |
| GATCGCTGGAGCGATC ((((((....)))))) | -37.8 | 68.5 |
| GATCGCTGTCGCGATC ((((((....)))))) | -30.2 | 68.4 |
| GATCGCTTGCGCGATC ((((((....)))))) | -30.3 | 67.1 |
| GATCGGAACCCCGATC ((((((....)))))) | -40 | 54.1 |
| GATCGGAAGACCGATC ((((((....)))))) | -29 | 52.8 |
| GATCGGAATTCCGATC ((((((....)))))) | -51 | 56.6 |
| GATCGGACACCGATC ((((((...)))))) | -33.4 | 57.1 |
| GATCGGACTGCCGATC ((((((....)))))) | -42 | 55.5 |
| GATCGGATTCCGATC ((((((...)))))) | -44.6 | 54.6 |
| GATCGGATTTCCGATC ((((((....)))))) | -36.5 | 57.5 |
| GATCGGCATCCGATC ((((((...)))))) | -40.1 | 55.3 |
| GATCGGCCACCCGATC ((((((....)))))) | -39.9 | 54.9 |
| GATCGGCCCTCCGATC ((((((....)))))) | -39.9 | 56.7 |
| GATCGGCCTTCCGATC ((((((....)))))) | -41.3 | 56.1 |
| GATCGGCGCACCGATC ((((((....)))))) | -37.4 | 59.9 |
| GATCGGCGGACCGATC ((((((....)))))) | -38.8 | 57.2 |
| GATCGGCGGTCCGATC ((((((....)))))) | -43.3 | 55.5 |
| GATCGGCTACCGATC ((((((...)))))) | -33.9 | 56 |
| GATCGGCTCACCGATC ((((((....)))))) | -38.8 | 57.4 |
| GATCGGCTCCCCGATC ((((((....)))))) | -42.1 | 55.2 |
| GATCGGCTCGCCGATC ((((((....)))))) | -35.9 | 69.3 |
| GATCGGCTGACCGATC ((((((....)))))) | -40.4 | 56.2 |
| GATCGGCTGTCCGATC ((((((....)))))) | -39.6 | 56.3 |
| GATCGGCTTCCGATC ((((((...)))))) | -44.9 | 56.1 |

| Sequence | folding enthalpy [1] [kcal/mol] | Tm [2] [°C] |
| --- | --- | --- |
| GATCGGGACTCCGATC ((((((....)))))) | -39.7 | 61 |
| GATCGGGAGACCGATC ((((((....)))))) | -32.6 | 63.8 |
| GATCGGGAGGCCGATC ((((((....)))))) | -46.1 | 56.2 |
| GATCGGGAGTCCGATC ((((((....)))))) | -39.6 | 56.5 |
| GATCGGGCGCCGATC ((((((...)))))) | -46.3 | 55 |
| GATCGGGCGTCCGATC ((((((....)))))) | -37.2 | 58.2 |
| GATCGGGGAAACTCGATC (((((.(....).))))) | -33.1 | 51.2 |
| GATCGGGGACCGATC ((((((...)))))) | -37.2 | 66.8 |
| GATCGGGGATCCGATC ((((((....)))))) | -40.7 | 62.8 |
| GATCGGGGCCCGATC ((((((...)))))) | -41.2 | 60.5 |
| GATCGGGGGCCGATC ((((((...)))))) | -40.8 | 54.9 |
| GATCGGGGTCCGATC ((((((...)))))) | -32.1 | 58.6 |
| GATCGGGTACCCGATC ((((((....)))))) | -47.6 | 64.9 |
| GATCGGGTATCCGATC ((((((....)))))) | -37.6 | 65.4 |
| GATCGGGTGGCCGATC ((((((....)))))) | -40.4 | 57 |
| GATCGGGTGTCCGATC ((((((....)))))) | -37.7 | 58.3 |
| GATCGGGTTTCCGATC ((((((....)))))) | -39.9 | 60.7 |
| GATCGGTACACCGATC ((((((....)))))) | -40.4 | 62.2 |
| GATCGGTACCCCGATC ((((((....)))))) | -42.5 | 54.4 |
| GATCGGTACCCGATC ((((((...)))))) | -39.3 | 57.2 |
| GATCGGTATGCCGATC ((((((....)))))) | -41.9 | 62.1 |
| GATCGGTATTCCGATC ((((((....)))))) | -42 | 58.4 |
| GATCGGTCAGCCGATC ((((((....)))))) | -41.8 | 59.8 |
| GATCGGTCCCCCGATC ((((((....)))))) | -45 | 55.7 |

| Sequence | folding enthalpy [1] [kcal/mol] | Tm [2] [°C] |
| --- | --- | --- |
| GATCGGTCCGCCGATC ((((((....)))))) | -42.5 | 60.1 |
| GATCGGTCCTCCGATC ((((((....)))))) | -38 | 59.9 |
| GATCGGTCGGCCGATC ((((((....)))))) | -45.8 | 59.4 |
| GATCGGTCTCCGATC ((((((...)))))) | -43.1 | 57.4 |
| GATCGGTCTGCCGATC ((((((....)))))) | -41.8 | 62.1 |
| GATCGGTGGACCGATC ((((((....)))))) | -31.7 | 57.2 |
| GATCGGTTAACCGATC ((((((....)))))) | -47.3 | 58.8 |
| GATCGGTTATCCGATC ((((((....)))))) | -36.8 | 58.9 |
| GATCGGTTGTCCGATC ((((((....)))))) | -33.8 | 57.1 |
| GATCGTAAAAACGATC ((((((....)))))) | -31.8 | 50.3 |
| GATCGTAATCACGATC ((((((....)))))) | -45.7 | 53.2 |
| GATCGTAATTACGATC ((((((....)))))) | -36 | 56.3 |
| GATCGTACACACGATC ((((((....)))))) | -40.7 | 54.4 |
| GATCGTACGGACGATC ((((((....)))))) | -45.6 | 54.4 |
| GATCGTACTACGATC ((((((...)))))) | -36.3 | 56.5 |
| GATCGTACTGACGATC ((((((....)))))) | -36.2 | 55.2 |
| GATCGTAGCCACGATC ((((((....)))))) | -39.3 | 56.2 |
| GATCGTATAACGATC ((((((...)))))) | -47.3 | 55.7 |
| GATCGTATCAACGATC ((((((....)))))) | -35.5 | 55 |
| GATCGTATCACGATC ((((((...)))))) | -37.6 | 58.4 |
| GATCGTATCTACGATC ((((((....)))))) | -37.9 | 57.6 |
| GATCGTATGAACGATC ((((((....)))))) | -31 | 53.6 |
| GATCGTCAAAACGATC ((((((....)))))) | -40 | 55.1 |
| GATCGTCACACGATC ((((((...)))))) | -37.8 | 57 |
